# pIC50: −log10 of the molar value.
# Columns and labels:
# [1] = Inhibition of PDE4 in PBMC (unknown origin) assessed as reduction in LPS-induced TNFalpha production incubated for 24 hrs by ELISA; details: Homo sapiens
# Rattus norvegicus [2] = test: Anti-inflammatory activity in Sprague-Dawley rat assessed as inhibition of LPS-induced neutrophilia at 100 ug/kg, it administered as suspension with Penn-Century micro-sprayer aerosolizer dosed 1 hrs before LPS challenge and measured 5 hrs post dose; format: functional; details: inhaled or nasal
# Method in brief: (§1)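 Suspensions in PBS/0.2% Tween 80 were homogenized, with lower doses made by 1:10 dilutions. 0.2 mL was given intratracheally by MicroSprayer to isoflurane-anesthetized fasted male Sprague-Dawley rats (230–280 g). At 1 or 18 h, rats received nebulized LPS (30 mL of a 1:100 PBS dilution of 100 mg/10 mL stock) over 40 min. Four hours later, BAL neutrophils were counted by flow cytometry.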
# Rattus norvegicus [3] = test: Anti-inflammatory activity in Sprague-Dawley rat assessed as inhibition of LPS-induced neutrophilia at 300 ug/kg, it administered as suspension with Penn-Century micro-sprayer aerosolizer dosed 18 hrs before LPS challenge and measured 22 hrs post dose; format: functional; details: inhaled or nasal; method in brief: as §1
# Adenosine receptor A1 = target: T1, Adenosine receptor A1 (Homo sapiens, UniProt P30542); test: Antagonist activity at adenosine A1 receptor (unknown origin)
# T1 sequence (P30542 whole entry): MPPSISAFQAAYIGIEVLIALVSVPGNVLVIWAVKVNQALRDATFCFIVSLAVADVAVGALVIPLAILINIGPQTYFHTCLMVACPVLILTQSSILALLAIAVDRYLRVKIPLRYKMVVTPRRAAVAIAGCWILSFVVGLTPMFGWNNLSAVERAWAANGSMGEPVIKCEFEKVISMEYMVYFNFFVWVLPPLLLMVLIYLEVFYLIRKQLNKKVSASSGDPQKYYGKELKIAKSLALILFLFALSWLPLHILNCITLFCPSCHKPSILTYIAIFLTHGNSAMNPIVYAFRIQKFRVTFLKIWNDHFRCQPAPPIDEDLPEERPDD
# Adenosine receptor A2a = Adenosine receptor A2a (Homo sapiens, UniProt P29274); test: Antagonist activity at adenosine A2a receptor (unknown origin)
# Adenosine receptor A2a, sequence (P29274 whole entry): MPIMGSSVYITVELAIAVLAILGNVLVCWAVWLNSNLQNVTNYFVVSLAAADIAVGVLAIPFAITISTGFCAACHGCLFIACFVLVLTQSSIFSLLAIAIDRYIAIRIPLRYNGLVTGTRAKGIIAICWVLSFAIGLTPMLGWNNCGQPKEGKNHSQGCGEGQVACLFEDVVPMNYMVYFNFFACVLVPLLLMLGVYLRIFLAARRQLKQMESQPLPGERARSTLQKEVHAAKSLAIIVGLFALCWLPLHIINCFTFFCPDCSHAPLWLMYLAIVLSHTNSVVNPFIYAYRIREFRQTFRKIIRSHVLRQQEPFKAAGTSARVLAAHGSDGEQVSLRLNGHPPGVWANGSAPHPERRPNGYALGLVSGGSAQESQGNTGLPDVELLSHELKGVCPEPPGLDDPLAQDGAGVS
# Adenosine receptor A2b = target: T2, Adenosine receptor A2b (Homo sapiens, UniProt P29275); test: Antagonist activity at adenosine A2b receptor (unknown origin)
# T2 sequence (P29275 whole entry): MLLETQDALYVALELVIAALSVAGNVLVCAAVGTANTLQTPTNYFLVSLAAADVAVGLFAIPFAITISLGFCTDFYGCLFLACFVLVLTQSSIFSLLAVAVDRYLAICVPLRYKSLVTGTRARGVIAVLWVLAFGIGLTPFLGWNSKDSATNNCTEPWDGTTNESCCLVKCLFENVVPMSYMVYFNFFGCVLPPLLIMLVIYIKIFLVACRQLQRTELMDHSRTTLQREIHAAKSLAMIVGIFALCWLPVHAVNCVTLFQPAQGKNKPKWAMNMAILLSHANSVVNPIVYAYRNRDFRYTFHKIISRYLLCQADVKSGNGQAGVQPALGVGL
# Rattus norvegicus [4] = test: Anti-inflammatory activity in Sprague-Dawley rat assessed as inhibition of LPS-induced neutrophilia at 10 ug/kg, it administered as suspension with Penn-Century micro-sprayer aerosolizer dosed 1 hrs before LPS challenge and measured 5 hrs post dose; format: functional; details: inhaled or nasal; method in brief: as §1
# Rattus norvegicus [5] = test: Anti-inflammatory activity in Sprague-Dawley rat assessed as inhibition of LPS-induced neutrophilia at 30 ug/kg, it administered as suspension with Penn-Century micro-sprayer aerosolizer dosed 18 hrs before LPS challenge and measured 22 hrs post dose; format: functional; details: inhaled or nasal; method in brief: as §1
# [6] = Inhibition of PDE4 in human whole blood assessed as reduction in LPS-induced TNFalpha production incubated for 24 hrs by ELISA; format: tissue-based
# Method in brief: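 Human whole blood was preincubated with LPS (final 1 μg/mL) for 10 min at 37 °C with rocking. 200 μL was added to wells holding increasing inhibitor concentrations in 100% DMSO. Plates were incubated 24 h at 37 °C under agitation, then placed on ice, diluted with PBS and centrifuged at 800g, 4 °C, for 15 min before TNF-α measurement.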
# Rattus norvegicus [7] = test: Anti-inflammatory activity in Sprague-Dawley rat assessed as inhibition of LPS-induced neutrophilia at 10 ug/kg, it administered as dry powder with lactose carrier through Penn-Century insufflator dosed 18 hrs before LPS challenge and measured 22 hrs post dose; format: functional
# Method in brief: (§2)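 Compounds were micronized, comixed with lactose, and 5 mg of the mixture was insufflated intratracheally into isoflurane-anesthetized fasted male Sprague-Dawley rats (230–280 g). LPS aerosol (30 mL of a 1:100 PBS dilution of 100 mg/10 mL stock) was nebulized for 40 min at 1 or 18 h post-dose. BAL was taken 4 h later and neutrophils counted by flow cytometry. Controls: lactose alone, lactose+LPS, fluticasone (10% in lactose).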
# Rattus norvegicus [8] = test: Anti-inflammatory activity in Sprague-Dawley rat assessed as inhibition of LPS-induced neutrophilia at 10 to 1000 ug/kg, it administered as suspension with Penn-Century micro-sprayer aerosolizer dosed 1 hrs before LPS challenge and measured 5 hrs post dose; format: functional; details: inhaled or nasal; method in brief: as §1
# Rattus norvegicus [9] = test: Anti-inflammatory activity in Sprague-Dawley rat assessed as inhibition of LPS-induced neutrophilia at 100 ug/kg, it administered as suspension with Penn-Century micro-sprayer aerosolizer dosed 18 hrs before LPS challenge and measured 22 hrs post dose; format: functional; details: inhaled or nasal; method in brief: as §1
# Rattus norvegicus [10] = test: Anti-inflammatory activity in Sprague-Dawley rat assessed as inhibition of LPS-induced neutrophilia at 10 ug/kg, it administered as dry powder with lactose carrier through Penn-Century insufflator dosed 1 hrs before LPS challenge and measured 5 hrs post dose; format: functional; method in brief: as §2
# Rattus norvegicus [11] = test: Anti-inflammatory activity in Sprague-Dawley rat assessed as inhibition of LPS-induced neutrophilia at 100 ug/kg, it administered as dry powder with lactose carrier through Penn-Century insufflator dosed 1 hrs before LPS challenge and measured 5 hrs post dose; format: functional; method in brief: as §2
# Rattus norvegicus [12] = test: Anti-inflammatory activity in Sprague-Dawley rat assessed as inhibition of LPS-induced neutrophilia at 100 ug/kg, it administered as dry powder with lactose carrier through Penn-Century insufflator dosed 18 hrs before LPS challenge and measured 22 hrs post dose; format: functional; method in brief: as §2
# [13] = Pro-inflammatory activity in Sprague-Dawley rat assessed as induction of neutrophilia at 1000 ug/kg, it administered as dry powder with lactose carrier through Penn-Century insufflator; details: in vivo, inhaled_or_intranasal, 1 mg/kg
# Rattus norvegicus [14] = test: Anti-inflammatory activity in Sprague-Dawley rat assessed as inhibition of LPS-induced neutrophilia at 1000 ug/kg, it administered as suspension with Penn-Century micro-sprayer aerosolizer dosed 18 hrs before LPS challenge and measured 22 hrs post dose; format: functional; details: inhaled or nasal; method in brief: as §1
# Rattus norvegicus [15] = test: Anti-inflammatory activity in Sprague-Dawley rat assessed as inhibition of LPS-induced neutrophilia at 1000 ug/kg, it administered as dry powder with lactose carrier through Penn-Century insufflator dosed 1 hrs before LPS challenge and measured 5 hrs post dose; format: functional; method in brief: as §2
# Rattus norvegicus [16] = test: Toxicity in Sprague-Dawley rat model of LPS-induced neutrophilia assessed as induction of irritation in lungs at 1000 ug/kg, it administered as dry powder with lactose carrier through Penn-Century insufflator dosed 18 hrs before LPS challenge and measured 22 hrs post dose; format: organism-based; details: in vivo, inhaled_or_intranasal, 1 mg/kg
# [17] = target: 3',5'-cyclic-AMP phosphodiesterase 4B (Homo sapiens, UniProt Q07343); test: Inhibition of human recombinant PDE4B1 assessed as reduction in [3H]cAMP hydrolysis to [3H]AMP incubated for 60 mins by PDE-SPA assay
# 3',5'-cyclic-AMP phosphodiesterase 4B, sequence (Q07343 whole entry): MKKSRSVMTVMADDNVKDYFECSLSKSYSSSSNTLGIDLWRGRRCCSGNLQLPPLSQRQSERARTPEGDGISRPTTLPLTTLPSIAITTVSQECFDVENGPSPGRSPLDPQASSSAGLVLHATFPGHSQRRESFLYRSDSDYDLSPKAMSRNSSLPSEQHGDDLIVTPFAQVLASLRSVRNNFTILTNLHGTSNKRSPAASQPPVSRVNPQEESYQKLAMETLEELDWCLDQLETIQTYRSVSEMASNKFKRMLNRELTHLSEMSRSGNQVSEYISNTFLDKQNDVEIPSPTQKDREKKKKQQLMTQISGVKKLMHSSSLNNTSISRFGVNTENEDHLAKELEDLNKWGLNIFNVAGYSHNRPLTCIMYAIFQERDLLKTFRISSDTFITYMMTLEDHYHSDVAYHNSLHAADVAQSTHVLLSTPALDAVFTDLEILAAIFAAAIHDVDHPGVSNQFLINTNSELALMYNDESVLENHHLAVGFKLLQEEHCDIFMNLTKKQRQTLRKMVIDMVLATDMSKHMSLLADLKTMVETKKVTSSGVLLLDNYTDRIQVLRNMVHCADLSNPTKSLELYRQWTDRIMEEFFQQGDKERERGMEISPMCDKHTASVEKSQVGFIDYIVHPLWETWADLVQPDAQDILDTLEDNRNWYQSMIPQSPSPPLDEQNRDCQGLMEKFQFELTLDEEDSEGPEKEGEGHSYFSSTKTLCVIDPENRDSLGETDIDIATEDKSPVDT
# [18] = Selectivity index, ratio of IC50 for adenosine A1/A2a/A2b receptor (unknown origin) to IC50 for inhibition of PDE4 in PBMC (unknown origin) assessed as reduction in LPS-induced TNFalpha production; set-up: species or system Homo sapiens
pIC50 [1],pIC50 (Adenosine receptor A1),pIC50 (Adenosine receptor A2a),pIC50 (Adenosine receptor A2b),pIC50 [6],SMILES,inhibition in vivo at 0.1 mg/kg (Rattus norvegicus [2]) [%],inhibition in vivo at 0.3 mg/kg (Rattus norvegicus [3]) [%],inhibition in vivo at 0.03 mg/kg (Rattus norvegicus [5]) [%],ED50 (Rattus norvegicus [8]) [mg/kg],inhibition in vivo at 0.1 mg/kg (Rattus norvegicus [9]) [%],inhibition in vivo at 0.01 mg/kg (Rattus norvegicus [10]) [%],other results
10.30,7.15,< 6.00,< 6.00,–,CCn1nc(-c2cccc(-c3cc(C(=O)NCCCN(C)C)cc(C(=O)OC)c3)c2)cc(NC(=O)Nc2c(Cl)cncc2Cl)c1=O,64,26,30,–,–,–,inhibition in vivo at 0.01 mg/kg (Rattus norvegicus [4]): 52%
9.28,7.51,6.98,7.05,6.43,CCn1nc(-c2cccc(-c3ccc(CC(=O)NCCN4CCCCC4)cc3)c2)cc(NC(=O)Nc2c(Cl)cncc2Cl)c1=O,–,47,–,0.089,48,48,inhibition in vivo at 0.01 mg/kg (Rattus norvegicus [7]): 42%; inhibition in vivo at 0.1 mg/kg (Rattus norvegicus [11]): 42%; inhibition in vivo at 0.1 mg/kg (Rattus norvegicus [12]): 39%
9.52,8.70,7.55,7.11,6.37,CCn1nc(-c2cccc(-c3cccc(C(=O)NCCN(C)C)c3)c2)cc(NC(=O)Nc2c(Cl)cncc2Cl)c1=O,70,–,–,0.0035,–,38,fold change (FC) [13]: 3.2; inhibition in vivo at 1 mg/kg (Rattus norvegicus [14]): 38%; inhibition in vivo at 1 mg/kg (Rattus norvegicus [15]): 8%; Activity (Rattus norvegicus [16]): Toxic
9.54,< 6.00,< 6.00,< 6.00,–,CCn1nc(-c2cccc(-c3cc(C(=O)NC4CC4)cc(C(=O)NC4CCN(Cc5ccccc5)CC4)c3)c2)cc(NC(=O)Nc2c(Cl)cncc2Cl)c1=O,–,60,49,0.029,45,–,pIC50 [17]: 9.66; Ratio IC50 [18]: >1000
